# In the library only some 2.2% were active in any assay of this set; here they are far more common.
# ASAP1 GAP inh – blocks human ASAP1-stimulated Arf1 GTP hydrolysis; Q9ULH1; GDP FP detection; inhibition, % at 16.5 µM; 360,000 tested, 0.19% active; AID 624377; in the data active = inhibition above about 25%;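 also: 0% = vehicle with enzyme and substrate and 100% = no enzyme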
# Target sequence (Q9ULH1 325-724 limits assumed): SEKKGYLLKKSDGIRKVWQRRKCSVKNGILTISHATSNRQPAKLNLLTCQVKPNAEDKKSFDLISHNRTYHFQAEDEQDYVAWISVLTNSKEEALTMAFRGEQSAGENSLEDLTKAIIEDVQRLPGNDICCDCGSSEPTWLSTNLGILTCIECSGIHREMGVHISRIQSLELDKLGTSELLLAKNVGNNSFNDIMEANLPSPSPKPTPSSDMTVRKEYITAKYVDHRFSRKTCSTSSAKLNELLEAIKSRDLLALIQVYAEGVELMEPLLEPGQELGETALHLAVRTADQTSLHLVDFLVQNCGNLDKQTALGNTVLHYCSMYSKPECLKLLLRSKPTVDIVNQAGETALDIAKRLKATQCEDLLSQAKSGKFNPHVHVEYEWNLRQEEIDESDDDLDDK
# NadD block – NadD (S. aureus) enzyme inhibition | purified NadD enzyme, colorimetric absorbance read-out | inhibition, % at 20 µM | 360,000 tested, 0.78% active; in the data active = inhibition above about 26%
# rCAG binder – binds r(CAG) RNA repeats | r(CAG) RNA repeat, TO-PRO-1 dye displacement fluorescence | inhibition, % at 3 µM | 370,000 tested, 1.3% active;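 active = inhibition above the plate cutoff, the mean of all test compounds on that plate plus 3 SD, cut at about 35% in these data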;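 also: 0% = DMSO alone and 100% = 100 µM mitoxantrone as full dye displacement; higher means more dye released from RNA so lower well fluorescence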
# ARFGAP1 inhibitor – rat ARFGAP1 inhibition. Q62848. Arfgap1-stimulated ARF1 GTP hydrolysis, GDP FP detection. inhibition, % at 16.5 µM. 360,000 tested, 0.26% active. AID 651572;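 active = inhibition above a per-plate limit, mean inhibition of low control wells plus 3 SD, cut at about 25% in these data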;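 also: 0% = DMSO wells with enzyme and 100% = wells lacking Arfgap1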
# Target sequence (Q62848 1-136 limits assumed): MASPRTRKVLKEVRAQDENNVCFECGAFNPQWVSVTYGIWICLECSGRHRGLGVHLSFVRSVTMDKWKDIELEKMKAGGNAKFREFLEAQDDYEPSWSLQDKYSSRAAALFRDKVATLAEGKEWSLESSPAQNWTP
#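 Replicates: Single well per compound | Assay system: Truncated rat Arfgap1 GAP domain | Control set: No-Arfgap1 wells (100%) versus DMSO full-reaction wells (0%) | Times: Enzyme reaction 120 min at 25 °C after 20 min preincubation | Reagent: Human ARF1(Δ1-17)-GTP substrate | Measured by: Tracer-displacement fluorescence polarization with EDTA stop, 620/688 nm | Measure: Percent inhibition of Arfgap1-stimulated GTP hydrolysis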
# ARFGAP1 inh conf – rat ARFGAP1 inhibition, confirmed; shares compounds with ARFGAP1 inhibitor; ARFGAP1-stimulated ARF1 GTP hydrolysis, GDP tracer FP; inhibition, % at 16.5 µM; 890 tested, 30% active; AID 651608;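 active = average inhibition over triplicates above the hit cutoff set in the earlier primary screen, cut at about 25% in these data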;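 also: 0% = Arfgap1 plus ARF1-GTP with DMSO and 100% = wells lacking Arfgap1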
# Numbers without * were called inactive; . = no result shown.
SMILES,ASAP1 GAP inh,NadD block,rCAG binder,ARFGAP1 inhibitor,ARFGAP1 inh conf
CNC(=O)C[C@H]1C(=O)N(CCc2ccccc2)C[C@@H]1CSC,9.6,-10.0,1.7,0.2,.
S=C(NCc1ccncc1)Nc1cc(Cl)cc(Cl)c1,9.6,-2.9,0.5,24.9*,4.5
COc1ccccc1-c1oc2ccccc2c1-c1ccc2cc[nH]c2c1,9.9,5.9,13.6,26.2*,12.3
COc1cc(NC(=O)CSc2nc3ccccc3cc2C)c(C(=O)O)cc1OC,4.9,6.3,25.4,12.9,.
Cc1ccc2c(c1)-c1c(cnn1CC(=O)NCCc1ccc(O)cc1)CO2,.,.,1.6,.,.
NC(c1csc(NC(=O)Nc2ccccc2Cl)n1)C1CCCCC1 (centres undefined),-1.8,5.4,22.8,7.7,.
Cc1cc(C)n(C(C)CNS(=O)(=O)c2ccc(Cl)cc2)n1 (centres undefined),8.4,2.2,-1.1,24.7*,-1.7
CC1CCN(c2ccc(/C=C(\C#N)c3nn(-c4ccccc4)c(N)c3C#N)cc2[N+](=O)[O-])CC1,-1.8,17.9,2.8,-5.9,.
CC(C)Cn1c(N)c(C(=O)CSc2nc3ncc(Cl)cc3[nH]2)c(=O)n(C)c1=O,11.2,2.3,6.6,25.2*,10.4
CCOC(=O)C1CCN(C(=O)c2ccc(OC)cc2OC)CC1,9.3,-3.1,-4.5,29.3*,1.9
Cc1ccc(NC(=O)C(C)N=C2NS(=O)(=O)c3ccccc32)cc1F (centres undefined),20.1,-7.8,1.1,37.6*,4.4
CN(C)C1=C(Cl)C(=O)N(c2ccc(Cl)c(Cl)c2)C1=O,2.2,3.3,2.8,3.8,.
O=C1CCC(c2ccccc2)(c2ccccc2)CC1,8.8,-5.2,0.9,27.9*,-3.8
COC(=O)c1c(NC(=O)C2CC=CCC2C(=O)O)sc(C(N)=O)c1C (centres undefined),2.1,7.3,12.3,25.2*,4.1
O=C(NN1C(=O)/C(=C/c2cccs2)SC1=S)c1ccncc1,-1.3,0.6,7.3,-1.5,.
O=C(Nc1nc(-c2ccccn2)cs1)c1ccc(F)c(S(=O)(=O)N2CCOCC2)c1,11.3,20.9,12.2,0.8,.
O=C(NC(=S)Nc1ccc2c(c1)OCCO2)c1ccccc1,-7.2,-8.1,-2.3,24.9*,1.8
COc1cc2c(cc1OC)C(C)N(C(=O)c1cc3c(s1)-c1ccccc1OC3)CC2 (centres undefined),3.8,-0.5,7.0,24.8*,5.4
COc1ccc(CCN2C(=O)NC(NC(=O)CC(C)C)(C(F)(F)F)C2=O)cc1OC (centres undefined),-14.4,-2.3,-4.8,27.8*,-3.1
COc1cc(/C=C(\C#N)C(=O)Nc2cccc(C(=O)O)c2)ccc1OCc1ccc(Cl)cc1,8.3,20.9,4.3,-3.4,.
C=C(C)C(=O)OCC(O)COc1ccc(C(C)(C)c2ccc(OCC(O)COC(=O)C(=C)C)cc2)cc1 (centres undefined),5.8,-5.8,5.2,32.3*,13.8
COc1ccc(C(=O)N2CCC(C)(C(=O)O)C2)c(OC)c1 (centres undefined),4.1,-0.3,2.5,25.6*,-5.5
C=CCNC(=O)N1CCN(Cc2nc3ccccc3c(=O)[nH]2)CC1,.,.,0.0,.,.
Nc1nc(/C=C/c2cccnc2)nc(-c2ccccc2O)n1,12.1,-11.9,5.7,36.6*,25.3*
C=CCc1ccc(O)c(-c2ccc(O)c(CC=C)c2)c1,13.7,0.9,4.1,36.1*,11.2
SMILES,ASAP1 GAP inh,NadD block,rCAG binder,ARFGAP1 inhibitor,ARFGAP1 inh conf
COc1ccc(S[C@]2(C(=O)N3CCCC3)CC(=O)N(C(=O)/C=C/c3ccccc3)[C@@H]2c2ccc(OC)cc2)cc1,.,.,13.4,.,.
CC(C)C[C@H]1COc2cccc(F)c2S(=O)(=O)N1Cc1cn(Cc2ccc(F)cc2)nn1,.,.,-2.0,.,.
Cc1ccc(S(=O)(=O)N2[C@@H](c3cccc(Cl)c3)C(C(=O)O)=CC[C@H]2c2ccc(Cl)cc2)cc1,-3.8,7.6,10.3,-8.4,.
COc1ccc(/C=C/C(=O)OCC(=O)NC2CCCC2)cc1,-8.5,-2.4,-2.7,10.2,.
O=C(O)c1ccc(Cn2cnc3scc(-c4ccccc4)c3c2=O)cc1,11.8,-1.7,7.3,25.1*,1.3
O=C(CCS(=O)(=O)c1ccccc1)Nc1ccc(F)cc1F,.,.,4.6,.,.
Cn1c(C(=O)NCC2CCCO2)cc2c(=O)[nH]c3ccccc3c21 (centres undefined),14.8,2.6,2.1,25.0*,-2.8
O=C(NCCCO)C(=O)Nc1cc2c3c(c1)CCC(=O)N3CCC2,-2.5,-2.4,-0.6,26.6*,-0.2
COc1ccccc1C(=O)NCCC(=O)N1CCCC(C)C1 (centres undefined),0.9,4.3,-4.9,3.8,.
CCCCN1C(=O)C(CC(=O)NCCN2CCOCC2)CC(C(=O)N(CC)CC)=C1C (centres undefined),-1.9,-2.0,0.0,0.1,.
O=C(Nc1ccc2ccccc2c1)NC1CCCCN(Cc2ccc(Cl)cc2)C1=O (centres undefined),.,.,7.2,.,.
CCCc1cc(=O)oc2cc(OCC(=O)NCCc3c[nH]c4ccccc34)ccc12,-3.6,-4.6,1.9,26.1*,7.9
COc1cccc(C(O)c2nc(-c3cnn(C)c3)cs2)c1 (centres undefined),-6.8,-1.6,0.2,5.2,.
O=C(COC(=O)c1cc(=O)[nH]c2ccccc12)Nc1nc(-c2ccc(F)cc2)cs1,2.3,20.5,16.1,1.8,.
Cc1ccccc1OCC(=O)N(Cc1cccs1)C1CCS(=O)(=O)C1 (centres undefined),9.7,-0.2,-5.5,24.6*,-0.7
CSc1ncnc2c1ncn2CCCN1CCN(c2ccccn2)CC1,-5.8,-5.6,-0.5,1.0,.
c1ccc2c(N3CCCCC3)ncnc2c1,-4.9,-4.8,-2.8,27.0*,-2.0
CN(Cc1ccccc1)S(=O)(=O)c1cccc(C(=O)OCc2ccc(C(F)(F)F)cc2)c1,.,.,1.8,.,.
CC1(C(=O)NS(=O)(=O)c2cccc(F)c2)CCN1C(=O)CCC1CCCC1 (centres undefined),6.5,-8.8,5.1,7.4,.
COc1ccccc1NS(=O)(=O)c1cc(NC(=O)c2cc(=O)[nH]c3ccccc23)ccc1N1CCOCC1,15.4,10.1,29.0,28.0*,8.8
COc1cccc(C(=O)NNC2OC(CO)C(O)C2O)c1 (centres undefined),-7.5,-4.1,-5.5,41.7*,8.1
COc1ccc(S(=O)(=O)NCC2CCC(C(=O)N3CCC4(CC3)OCCO4)CC2)cc1 (centres undefined),0.3,1.0,-12.1,35.2*,-7.1
CC(=O)n1c(=O)c2ccccc2c(=O)n1-c1ccccc1,12.2,1.2,-0.8,32.0*,2.4
Cc1ccc(C(=O)Nc2ccc(S(=O)(=O)N3CCCC3)cc2)o1,-0.7,-0.7,-4.3,25.8*,-0.6
COC(=O)[C@]12C[C@H](CC(=O)NCc3ccc(C)o3)C(=O)N(Cc3ccco3)C1=C[C@H](COCc1ccccc1)O[C@@H]2C,.,.,6.8,.,.
COc1ccc(-c2cc(-c3cccs3)c(C#N)c(SCC(=O)NCc3ccccc3OC)n2)cc1,-1.5,5.5,1.4,-2.1,.

# Screening results from PubChem.
